According to the RNAGym collection of RNA variant scans (doi:10.1002/anie.201605470):

B1: Osa-1-4 twister ribozyme (parent)
chain: CCGCCUAACACUGCCAAUGCCGGUCCCAAGCCCGGAUAAAAGUGGAGGGGGCGG

Variants of: B1
Assay: self-cleavage, relative activity (ratio to wild type); higher = more cleavage; co-transcriptional
Method in brief: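 A DNA template for a 54-nucleotide Oryza sativa twister ribozyme was synthesised with 97 % wild-type base and 1 % of each other base at the 48 positions downstream of the cleavage site. It was transcribed in vitro for 2 h at 37 °C, allowing co-transcriptional self-cleavage, then reverse-transcribed with a template-switching oligonucleotide, PCR-amplified and deep-sequenced. Cleavage status was scored from reads with or without upstream sequence. Relative activity is fraction cleaved normalised to wild type.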

Variant | self-cleavage
C33A G30A | 0.02
C33A G30U | 0.02
C33A G30C | 0.02
C33G G51U | 0.05
C33G G51C | 0.06
C33G G51A | 0.06
C33G G45A | 0.04
C33G G45C | 0.02
C33G G45U | 0.02
C32U G44A | 0.08
C32U G44C | 0.09
C32U G44U | 0.07
C33A G51U | 0.05
C33A G51A | 0.06
C33A G51C | 0.05
C33U | 0.88
C33A | 0.28
C33G | 0.06
C33G G30U | 0.02
C33G G30A | 0.02
C33G G30C | 0.02
C32G U18G | 0.14
C32G U18A | 0.14
C32G U18C | 0.15

Variant | self-cleavage
C33U G53U | 0.13
C33U G53C | 0.07
C33U G53A | 0.35
C32U G48A | 0.03
C32U G48C | 0.03
C32U G48U | 0.03
C33G G35U | 0.04
C33G G35A | 0.05
C33G G35C | 0.03
C33A G44C | 0.09
C33A G44U | 0.1
C33A G44A | 0.08
C33A G23A | 0.06
C33A G23U | 0.04
C33A G23C | 0.02
C32G G48U | 0.03
C32G G48C | 0.04
C32G G48A | 0.05
C32U G34U | 0.08
C32U G34C | 0.07
C32U G34A | 0.09
C32U G50U | 0.11
C32U G50A | 0.1
C32U G50C | 0.09

Variant | self-cleavage
G34A G35C | 0.29
G34A G35A | 0.77
G34A G35U | 0.8
C33A C52G | 0.17
C33A C52A | 0.11
C33A C52U | 0.28
C32U G22U | 0.07
C32U G22C | 0.04
C32U G22A | 0.09
C33A G22U | 0.93
C33A G22C | 0.22
C33A G22A | 0.87
C32U G54U | 0.26
C32U G54A | 0.1
C32U G54C | 0.09
C32U G53A | 0.09
C32U G53U | 0.09
C32U G53C | 0.05
C33U G19C | 0.02
C33U G19A | 0.17
C33U G19U | 0.06
C33A G48C | 0.05
C33A G48U | 0.04
C33A G48A | 0.04

Variant | self-cleavage
C32U U37G | 0.26
C32U U37C | 0.16
C32U U37A | 0.21
C33G G54U | 0.1
C33G G54C | 0.03
C33G G54A | 0.08
C32G G47U | 0.04
C32G G47C | 0.04
C33G C9G | 0.07
C33G C9A | 0.02
C33G C9U | 0.04
C33A G13A | 0.02
C33A G13U | 0.02
C33A G13C | 0.01
C33G G53A | 0.08
C33G G53C | 0.03
C33G G53U | 0.04
C33U C52A | 0.84
C33U C52G | 0.88
C33U C52U | 0.99
C33G U24A | 0.04
C33G U24G | 0.01
C33G U24C | 0.04
C32G U37A | 0.16

Variant | self-cleavage
C32G U37C | 0.14
C32G U37G | 0.19
C32U | 0.24
C33U U12G | 0.08
C33U U12A | 0.27
C33U U12C | 0.11
C33G U37C | 0.05
C33G U37A | 0.08
C33G U37G | 0.08
C33U G54A | 0.57
C33U G54C | 0.61
C33U G54U | 0.68
C33G G48C | 0.03
C33G G48A | 0.02
C33G G48U | 0.02
C33U G44A | 0.5
C33U G44U | 0.53
C33U G44C | 0.29
C32U G19C | 0.03
C32U G19U | 0.05
C32U G19A | 0.1
C33U G50C | 0.53
C33U G50U | 0.88
C33U G50A | 0.32

Variant | self-cleavage
C32U C52G | 0.15
C32U C52A | 0.13
C32U C52U | 0.2
C32U G23A | 0.85
C32U G23C | 0.03
C32U G23U | 0.12
C32U C33G | 0.02
C32U C33A | 0.04
C32U C33U | 0.06
C33U G45C | 0.06
C33U G45U | 0.05
C33U G45A | 0.08
C33U G22C | 0.45
C33U G22A | 1.08
C33U G22U | 1
G34A | 0.86
C33A U37G | 0.29
C33A U37A | 0.34
C33A U37C | 0.14
C33U U37C | 0.88
C33U U37G | 0.9
C33U U37A | 0.87
C33A G47A | 0.04
C33A G47C | 0.04

Variant | self-cleavage
C33A G47U | 0.04
C32U U18C | 0.18
C32U U18G | 0.22
C32U U18A | 0.16
C33U G34U | 0.13
C33U G34C | 0.21
C33U G34A | 0.22
C33A G34U | 0.06
C33A G34C | 0.05
C33A G34A | 0.08
C33G G34A | 0.06
C33G G34C | 0.05
C33G G34U | 0.05
C33A G35C | 0.04
C33A G35A | 0.07
C33A G35U | 0.07
C32U G47A | 0.06
C32U G47U | 0.06
C32U G47C | 0.04
C33U G35A | 0.49
C33U G35C | 0.08
C33U G35U | 0.11
C33G G23C | 0.03
